Experimental data collected from several papers.
Lines come from different studies, so protocols differ. In brackets after ≈: the same amount, converted by molar mass.

C[C@H]1COc2c(N3CCN(C)CC3)c(F)cc3c(=O)c(C(=O)O)cn1c23 has an MIC of at most 0.03 µg/mL (Escherichia coli; microbial growth; ATCCBAA2452; drug-resistant strain).
CCn1cc(C(=O)O)c(=O)c2cc(F)c(N3CCNCC3)cc21 gave an MBC of 0.25 µM (≈ 0.0798 µg/mL) (Escherichia coli; microbial killing; ATCC 8739, ATCC8739).
With NC[C@H]1OB(O)c2c(OCCCO)cccc21 the MIC was 1.56 µM (Escherichia coli; microbial growth; ATCC25922; 16 h).
The MBC of CO/N=C(\C(=O)N[C@@H]1C(=O)N2C(C(=O)O)=C(COC(C)=O)CS[C@H]12)c1csc(N)n1 is reported as 1 µM (≈ 0.455 µg/mL) (Escherichia coli; microbial killing; ATCC 8739, ATCC8739).
The MIC of CC(=O)NC[C@H]1CN(c2ccc(N3CCOCC3)c(F)c2)C(=O)O1 is reported as 2.3 µg/mL (Staphylococcus aureus; microbial growth, broth dilution; ATCC43300 MRSA).
The inhibition of C[C@@H](N)[C@H](O)CCCCCCCC(=O)CCCCCCCCCCCCCC[C@@H](O[C@@H]1O[C@H](CO)[C@H](O)[C@H](O)[C@H]1O)[C@@H](C)N is reported as 100% (Escherichia coli; microbial growth, resazurin; ATCC10536; 50 µM).
Cc1sc2c(c1C)C(c1ccc(Cl)cc1)=N[C@H](CC(=O)OC(C)(C)C)c1nnc(C)n1-2 has a viability of 110% (HBL1; cell growth or viability, ATP luminescence; 1 µM, 5 days).
The MIC of CN1C(=O)/C(=N\Nc2ncc(-c3cc4ccccc4oc3=O)s2)c2cc(Cl)ccc21 is reported as 1.3 µg/mL (Staphylococcus aureus; microbial growth, broth dilution; ATCC43300 MRSA).
For N.N.[Cl][Pt][Cl], the IC50 was 103 µM (BEAS-2B; cell growth or viability, MTT; 24 h).
The inhibition of N.N.[Cl][Pt][Cl] is reported as 100% (HBL1; cell growth or viability, ATP luminescence; 10 µM, 72 h).
The MIC of C[C@@H](O)[C@H]1C(=O)N2C(C(=O)O)=C(S[C@@H]3CN[C@H](C(=O)N(C)C)C3)[C@H](C)[C@H]12 is reported as over 8 µg/mL (Escherichia coli; microbial growth; ATCCBAA2452; drug-resistant strain).
